The values that follow come from the array DNA melting data of Ke et al. (doi:10.1101/2024.01.08.574731).

Data set [1] is described as follows: folding enthalpy; higher = less favourable; fluorescence melt of hairpins on a sequencing array, two-state fit. Particulars: sodium 0.088 M. In outline: (§1)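 In 50 mM Na-HEPES pH 8.0 containing 25 mM NaCl, hairpins from the library on a sequenced MiSeq flow cell were imaged for Cy3 fluorescence at 2.5 °C steps up to 60 °C, with Cy3 and quencher oligos annealed. After normalisation to pre-quench Cy3 and to control constructs, two-state fits with bootstrapping gave melting temperature and folding enthalpy. Four replicates were combined by inverse-variance weighting, and fitted temperatures were shifted up by 9.35 °C to match UV melts.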

Data set [2] can be described thus: melting temperature; fluorescence melt of hairpins on a sequencing array, two-state fit, raised by 9.35 °C to match UV melts. Particulars: sodium 0.088 M. An outline of the steps:
as §1

In the case of GCAGGTGGAAACGCCTGC (((((.(....).))))), the folding enthalpy in data set [1] is -46.6 kcal/mol. Also, in data set [2], the Tm was determined as 61.8 °C.

As for GCAGTACCGAAAGGTTGC (((..(((....)))))), in data set [1], the folding enthalpy was -20.4 kcal/mol. Besides, in data set [2], the Tm was determined as 43.3 °C.

In the case of GCAGTAGGAAACCACTGC (((((.(....).))))), the folding enthalpy in data set [1] is -29.2 kcal/mol. Moreover, the Tm in data set [2] is 48.2 °C.

GCAGTAGGAAACTACCAC (..((((....))))..): the folding enthalpy in data set [1] is -6.77 kcal/mol. Besides, in data set [2], the Tm was determined as 19.6 °C.

Consider GCAGTATCGAAAGATTGC (((..(((....)))))), for which the folding enthalpy in data set [1] was -20.5 kcal/mol. In addition, the Tm in data set [2] is 34.9 °C.

Take GCAGTCGAAAGACCGTGC ((((((....)))..))): the folding enthalpy in data set [1] is -16.8 kcal/mol. Further, the Tm in data set [2] worked out at 38.1 °C.

Turning to GCAGTCGAAAGACGCTGC ((((((....)))..))), in data set [1], the folding enthalpy is -21.6 kcal/mol. Moreover, the Tm in data set [2] was 55.6 °C.

As to GCAGTCGAAAGACTATGC ((((((....)))..))), the folding enthalpy in data set [1] was -17.8 kcal/mol. For the same sequence, in data set [2], the Tm amounted to 46.2 °C.

On to GCAGTCGAAAGACTCTGC ((((((....)))..))), for which, in data set [1], the folding enthalpy is -16.1 kcal/mol. The Tm in data set [2] was determined as 41.8 °C.

With GCAGTCGGAAACGACCAC (..((((....))))..), the folding enthalpy in data set [1] was -8.16 kcal/mol. In data set [2], the Tm is 32 °C.

As to GCAGTCGGAAACGACTAC (.(((((....))))).), in data set [1], the folding enthalpy was -13.4 kcal/mol. Further, the Tm in data set [2] stood at 41.7 °C.

As to GCAGTCGGAAACGGTTGC (((..((....))..))), the folding enthalpy in data set [1] is -25.8 kcal/mol. Moreover, in data set [2], the Tm stood at 42.4 °C.

With GCAGTGCCGAAAGGCTGC (((..(((....)))))), in data set [1], the folding enthalpy is -14.8 kcal/mol. For the same sequence, in data set [2], the Tm is 49.8 °C.

Consider GCAGTGCGAAAGCACAGC ((.((((....)))).)), for which the folding enthalpy in data set [1] was -17.1 kcal/mol. The Tm in data set [2] amounted to 68.2 °C.

GCAGTGCGAAAGCGTTGC (((..((....))..))): the folding enthalpy in data set [1] was -17.7 kcal/mol. Besides, the Tm in data set [2] amounted to 56.2 °C.

Regarding GCAGTGCGAAAGCTCAGC ((.(.((....)).).)), in data set [1], the folding enthalpy is -14.7 kcal/mol. Also, the Tm in data set [2] is 49.2 °C.

Regarding GCAGTGGGAAACCATTGC (((.(((....))).))), the folding enthalpy in data set [1] is -25.6 kcal/mol. Besides, the Tm in data set [2] was determined as 50.1 °C.

As to GCAGTTCGAAAGAATGC (((.(((....)))))), the folding enthalpy in data set [1] is -21.4 kcal/mol. For the same sequence, the Tm in data set [2] was found to be 41.2 °C.

Regarding GCAGTTGGAAACAACCGC ((.((((....)))).)), the folding enthalpy in data set [1] was -23.6 kcal/mol. Also, the Tm in data set [2] turned out to be 44.1 °C.

For GCATAAACGAAAGTTTGC (((..(((....)))))), the folding enthalpy in data set [1] was -18.5 kcal/mol. The Tm in data set [2] turned out to be 37.4 °C.

As to GCATAAGGAAACCTATGC (((((.(....).))))), in data set [1], the folding enthalpy was -27.1 kcal/mol. Moreover, the Tm in data set [2] is 39.2 °C.

Consider GCATAAGGAAACTTACGC ((.((((....)))).)), for which, in data set [1], the folding enthalpy was -21.7 kcal/mol. Also, the Tm in data set [2] worked out at 31.6 °C.

GCATACGAAAGTACGTGC ((((((....)))..))): the folding enthalpy in data set [1] was -18.1 kcal/mol. Further, the Tm in data set [2] was determined as 34.4 °C.

Take GCATACGAAAGTATCTGC ((((((....)))..))): in data set [1], the folding enthalpy is -15.5 kcal/mol. In addition, in data set [2], the Tm was 37.9 °C.

Consider GCATACGAAAGTATTGC ((((((....))).))), for which the folding enthalpy in data set [1] is -25.1 kcal/mol. The Tm in data set [2] is 45.7 °C.

GCATACTCGAAAGAGTGC (((..(((....)))))): the folding enthalpy in data set [1] is -16.8 kcal/mol. Also, in data set [2], the Tm was determined as 39 °C.

On to GCATAGCGAAAGCACTGC (((..((....))..))), for which the folding enthalpy in data set [1] was -13.9 kcal/mol. Further, the Tm in data set [2] turned out to be 39.6 °C.

GCATAGCGAAAGCGATGC ((((.((....)).)))): in data set [1], the folding enthalpy was -30.9 kcal/mol. The Tm in data set [2] stood at 66.1 °C.

Take GCATAGCGAAAGCTCTGC (((.(((....))).))): in data set [1], the folding enthalpy is -45.2 kcal/mol. In addition, the Tm in data set [2] worked out at 49.4 °C.

As for GCATAGCGAAAGCTGCGC ((..(((....)))..)), in data set [1], the folding enthalpy is -21 kcal/mol. Besides, the Tm in data set [2] was 61.3 °C.
